The target in one assay is DNA topoisomerase II (Homo sapiens, UniProt P11388+Q02880). Nature of the assay: Tested for inhibition of topoisomerase II isolated from HeLa cells by DNA-cleavage assay. Summed up: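 HeLa topo II purified from late-log suspension cultures. Reactions were assembled at 4 °C in 50 mM Tris-Cl pH 7.9, 44 mM NaCl, 10 mM MgCl2, 0.5 mM ATP, 3'-32P-end-labeled pBR322 and 10 units enzyme, then run 20 min at 37 °C. SDS/KCl precipitation captured covalent complex, counted by scintillation.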

Another assay concerns P388. Nature of the assay: In vitro cytotoxicity against P388 murine leukemia cells in culture in a clonogenic assay after 1 hour exposure to drug. In kind it is functional, cell-based. The following applies: Mus musculus, P388, 1 h.

Results on 23 compounds are retold here after ChEMBL document CHEMBL1126804, “Mammalian topoisomerase II inhibitory activity of 1-cyclopropyl-6,8- difluoro-1,4-dihydro-7-(2,6-dimethyl-4-pyridinyl)-4-oxo-3-quinolinecarb oxylic acid and related derivatives” (J Med Chem, 1993).

A word on the EC50: it is the concentration giving half of the maximal effect. Turning to `Cc1cc(-c2c(F)c(Sc3ccccc3)c3c(=O)c(C(=O)O)cn(C4CC4)c3c2F)cc(C)n1`, the concentration for a half-maximal effect (EC50) on DNA topoisomerase II is more than 420 µM. Still for that read-out and setting: the value for `Cc1cc(-c2c(F)cc3c(=O)c(C(=O)O)csc3c2F)cc(C)n1.Cl` was more than 140 µM; that for `O=C(O)c1cn(C2CC2)c2c(F)c(-c3ccncc3)c(F)cc2c1=O` was 17 µM; that for `Cc1cc(-c2c(F)cc3c(O)c(C(=O)O)cnc3c2F)cc(C)n1` was more than 300 µM. Same read-out and setting: the result for `NC1CCN(c2c(F)cc3c(=O)c(C(=O)O)cn(C4CC4)c3c2F)C1` (centres undefined) reads 340 µM; that for `Cc1cc(-c2c(F)cc3c(=O)c(C(=O)O)c(C)n(C4CC4)c3c2F)cc(C)n1`, more than 260 µM; that for `CCn1cc(C(=O)O)c(=O)c2cc(F)c(-c3cc(C)nc(C)c3)c(F)c21`, 110 µM. On the same count and under the same terms, the result for `O=C(O)c1cn(C2CC2)c2c(F)c(-c3cccnc3)c(F)cc2c1=O` reads 52 µM; that for `Cc1cc(-c2c(F)cc3c(=O)c(C(=O)O)cn(C4CC4)c3c2F)ccn1`, 16 µM. As usually defined, the IC50 is the concentration that inhibits the measured activity by half. On to `COc1cc([C@@H]2c3cc4c(cc3[C@@H](O[C@@H]3O[C@@H]5CO[C@@H](C)O[C@H]5[C@H](O)[C@H]3O)[C@H]3COC(=O)[C@H]23)OCO4)cc(OC)c1O` [ETOPOSIDE], for which the IC50 in the assay with P388 is 0.3 µM. Take `Cc1cc(-c2c(F)cc3c(=O)c(C(=O)O)c(-c4ccccc4)n(C4CC4)c3c2F)cc(C)n1`: at DNA topoisomerase II, the EC50 is more than 220 µM. `Cc1cc(-c2c(F)c(F)c3c(=O)c(C(=O)O)cn(C4CC4)c3c2F)cc(C)n1`: on DNA topoisomerase II, the half-maximal effective concentration (EC50) amounted to 13 µM. Still for that read-out and setting: the result for `CN1CCN(c2c(F)cc3c(=O)c(C(=O)O)cn(C4CC4)c3c2F)CC1` reads 150 µM; that for `O=C(O)c1cn(C2CC2)c2c(F)c(-c3ccc(O)cc3)c(F)cc2c1=O`, 1.2 µM. Still for that read-out and setting: the value for `Cc1cc(-c2c(F)cc3c(=O)cc(-c4ccccc4)n(C4CC4)c3c2F)cc(C)n1` was more than 240 µM. `Cc1cc(-c2c(F)cc3c(=O)c(C(=O)O)cn(C4CC4)c3c2F)cc(C)n1` [WIN-57294] displayed a concentration for a half-maximal effect (EC50) at DNA topoisomerase II of 7.6 µM. The IC50 in the assay on P388 was 29 µM. In turn, `Cc1cc(-c2c(F)cc3c(=O)ccn(C4CC4)c3c2F)cc(C)n1` yielded an EC50 on DNA topoisomerase II of 17 µM. Still for that read-out and setting: the result for `Cc1cc(-c2c(F)cc3c(=O)c(C(=O)[O-])cn(C(C)(C)C)c3c2F)cc(C)n1.[Na+]` reads 74 µM; that for `Cc1cc(-c2c(F)cc3c(=O)c(C(=O)O)cn(CCF)c3c2F)cc(C)n1`, more than 530 µM; that for `Cc1ccc(-c2c(F)cc3c(=O)c(C(=O)O)cn(C4CC4)c3c2F)c(C)n1`, 53 µM. Still for that read-out and setting: the value for `Cc1cc(-c2c(F)cc3c(=O)c(C(=O)O)cn(-c4ccc(F)cc4)c3c2F)cc(C)n1` was more than 430 µM. The same measure, in the same setting: the result for `Cc1cc(-c2c(F)c(N)c3c(=O)c(C(=O)O)cn(C4CC4)c3c2F)cc(C)n1` reads 6.2 µM.

For `Cc1cc(-c2c(F)cc3c(=O)cc(C)n(C4CC4)c3c2F)cc(C)n1`, the EC50 at DNA topoisomerase II was found to be 16 µM.
